For data set [1], the target named is T1, Glucocorticoid receptor (Homo sapiens, UniProt P04150).
T1 sequence (P04150 whole entry): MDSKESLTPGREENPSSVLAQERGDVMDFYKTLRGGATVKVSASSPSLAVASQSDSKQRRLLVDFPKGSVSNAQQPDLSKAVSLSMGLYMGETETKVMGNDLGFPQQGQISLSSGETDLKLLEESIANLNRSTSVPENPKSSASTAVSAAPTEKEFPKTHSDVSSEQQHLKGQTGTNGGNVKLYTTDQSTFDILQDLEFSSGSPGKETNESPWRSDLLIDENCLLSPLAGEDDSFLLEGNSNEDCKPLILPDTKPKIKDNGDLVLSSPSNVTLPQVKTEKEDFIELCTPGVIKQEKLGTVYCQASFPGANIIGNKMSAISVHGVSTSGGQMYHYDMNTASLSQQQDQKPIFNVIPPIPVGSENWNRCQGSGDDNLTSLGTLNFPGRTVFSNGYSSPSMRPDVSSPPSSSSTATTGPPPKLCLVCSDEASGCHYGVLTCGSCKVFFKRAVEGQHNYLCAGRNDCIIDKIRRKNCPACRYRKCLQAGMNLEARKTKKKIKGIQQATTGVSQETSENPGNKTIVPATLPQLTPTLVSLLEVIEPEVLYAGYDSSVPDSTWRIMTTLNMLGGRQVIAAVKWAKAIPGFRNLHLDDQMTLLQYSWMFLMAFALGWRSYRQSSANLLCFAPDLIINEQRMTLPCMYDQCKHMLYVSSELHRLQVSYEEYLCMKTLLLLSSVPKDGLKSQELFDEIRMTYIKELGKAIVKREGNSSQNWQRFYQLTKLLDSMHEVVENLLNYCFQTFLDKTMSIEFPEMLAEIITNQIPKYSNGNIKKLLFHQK
Kind of data set: Antagonist activity at glucocorticoid receptor in human HepG2 cells assessed as inhibition of dexamethasone-induced tyrosine amino transferase activity preincubated for 30 mins followed by dexamethasone addition measured after 20 hrs. In kind it is cell-based.

Data set [2] in a line: Cmax in Sprague-Dawley CD-1 rat plasma at 5 mg/kg, po administered through gavage measured up to 24 hrs by LC/MS analysis. The data set is classed as ADME, organism-based. Details: dose 5 mg/kg, route oral. The procedure, abridged: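 Jugular-catheterized male Sprague Dawley CD-1 rats (220-250g). Oral arm: five rats, 5mg/kg gavage, 1mg/mL in DMSO:0.5% methylcellulose 10:90, 5mL/kg, sampled pre-dose and 0.25-24 h. i.v. arm: three rats, 1mg/kg, 0.5mg/mL in DMSO:PEG400:propylene glycol 10:45:45, sampled pre-dose and 0.08-24 h. Plasma by LC/MS.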

The target in another data set is T2, androgen receptor (Homo sapiens, UniProt P10275).
T2 sequence (P10275 whole entry): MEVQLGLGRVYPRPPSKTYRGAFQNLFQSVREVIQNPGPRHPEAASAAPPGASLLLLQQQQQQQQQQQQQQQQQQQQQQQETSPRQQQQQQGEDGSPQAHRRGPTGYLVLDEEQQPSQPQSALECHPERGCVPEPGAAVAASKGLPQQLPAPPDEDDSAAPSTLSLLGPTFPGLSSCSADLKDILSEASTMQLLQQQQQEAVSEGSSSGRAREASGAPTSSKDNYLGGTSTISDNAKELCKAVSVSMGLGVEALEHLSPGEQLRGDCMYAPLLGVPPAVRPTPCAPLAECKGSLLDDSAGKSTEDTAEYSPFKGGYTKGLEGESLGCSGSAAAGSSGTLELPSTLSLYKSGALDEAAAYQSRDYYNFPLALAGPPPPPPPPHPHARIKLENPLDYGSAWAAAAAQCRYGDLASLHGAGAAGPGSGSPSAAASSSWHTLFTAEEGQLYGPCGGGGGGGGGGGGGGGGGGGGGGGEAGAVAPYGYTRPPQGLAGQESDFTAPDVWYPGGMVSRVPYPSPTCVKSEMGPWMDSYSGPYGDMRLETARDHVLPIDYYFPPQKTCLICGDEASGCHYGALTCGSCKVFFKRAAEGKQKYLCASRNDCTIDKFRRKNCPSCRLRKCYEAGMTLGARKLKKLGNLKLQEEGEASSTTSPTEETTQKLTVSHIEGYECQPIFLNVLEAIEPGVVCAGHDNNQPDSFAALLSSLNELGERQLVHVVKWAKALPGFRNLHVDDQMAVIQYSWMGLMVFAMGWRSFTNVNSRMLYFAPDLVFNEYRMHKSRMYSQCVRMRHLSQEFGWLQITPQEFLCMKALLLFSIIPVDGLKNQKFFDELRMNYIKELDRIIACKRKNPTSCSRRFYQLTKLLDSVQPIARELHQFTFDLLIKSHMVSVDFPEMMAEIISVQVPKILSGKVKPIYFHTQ
Kind of data set: Inhibition of radioligand binding to androgen receptor (unknown origin) at 1 uM relative to control.

Data set [3] concerns the target T3, Glucocorticoid receptor (Rattus norvegicus) (UniProt P06536).
T3 sequence (whole entry): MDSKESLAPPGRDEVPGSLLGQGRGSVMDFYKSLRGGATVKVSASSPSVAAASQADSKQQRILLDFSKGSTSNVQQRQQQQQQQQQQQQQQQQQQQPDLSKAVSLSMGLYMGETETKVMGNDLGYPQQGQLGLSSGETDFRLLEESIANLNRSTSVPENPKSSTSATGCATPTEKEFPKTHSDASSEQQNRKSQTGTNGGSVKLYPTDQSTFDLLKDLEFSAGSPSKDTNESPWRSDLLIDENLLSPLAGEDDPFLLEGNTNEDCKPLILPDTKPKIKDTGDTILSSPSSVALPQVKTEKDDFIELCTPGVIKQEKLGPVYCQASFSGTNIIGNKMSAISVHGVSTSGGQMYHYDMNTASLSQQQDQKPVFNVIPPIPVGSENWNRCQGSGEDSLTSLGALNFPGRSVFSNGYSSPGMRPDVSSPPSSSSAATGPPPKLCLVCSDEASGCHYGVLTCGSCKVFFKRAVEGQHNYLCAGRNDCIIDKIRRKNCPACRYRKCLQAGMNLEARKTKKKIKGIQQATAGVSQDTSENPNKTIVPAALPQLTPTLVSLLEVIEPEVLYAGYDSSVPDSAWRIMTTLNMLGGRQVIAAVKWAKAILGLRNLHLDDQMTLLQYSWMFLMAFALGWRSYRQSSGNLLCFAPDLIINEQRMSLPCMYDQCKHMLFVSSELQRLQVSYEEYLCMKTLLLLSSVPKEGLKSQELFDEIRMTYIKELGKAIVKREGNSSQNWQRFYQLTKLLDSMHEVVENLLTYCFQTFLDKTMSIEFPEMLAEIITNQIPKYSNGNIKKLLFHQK
The data set is described as follows: (§1) Agonist activity at rat glucocorticoid receptor in primary hepatocytes assessed as induction of tyrosine amino transferase activity measured after 20 hrs. In kind it is cell-based.

Data set [4] has as its target T4, Glucocorticoid receptor (Rattus norvegicus, UniProt P06536).
T4 sequence (P06536 whole entry): T3 sequence (whole entry)
The data set is described as §1. In kind it is cell-based.

Data set [5] can be described thus: Protein binding in human plasma. The data set is classed as ADME, cell-free. The following applies: read-out: PPB (converted).
Another data set concerns the target Cytochrome P450 2C19 (Homo sapiens, UniProt P33261). The data set is described as follows: Inhibition of CYP2C19 (unknown origin). The data set is classed as ADME.
The target of another data set is Cytochrome P450 3A5 (Homo sapiens, UniProt P20815). Kind of data set: Inhibition of CYP3A5 (unknown origin). In kind it is ADME.
Cytochrome P450 3A5, sequence (P20815 whole entry): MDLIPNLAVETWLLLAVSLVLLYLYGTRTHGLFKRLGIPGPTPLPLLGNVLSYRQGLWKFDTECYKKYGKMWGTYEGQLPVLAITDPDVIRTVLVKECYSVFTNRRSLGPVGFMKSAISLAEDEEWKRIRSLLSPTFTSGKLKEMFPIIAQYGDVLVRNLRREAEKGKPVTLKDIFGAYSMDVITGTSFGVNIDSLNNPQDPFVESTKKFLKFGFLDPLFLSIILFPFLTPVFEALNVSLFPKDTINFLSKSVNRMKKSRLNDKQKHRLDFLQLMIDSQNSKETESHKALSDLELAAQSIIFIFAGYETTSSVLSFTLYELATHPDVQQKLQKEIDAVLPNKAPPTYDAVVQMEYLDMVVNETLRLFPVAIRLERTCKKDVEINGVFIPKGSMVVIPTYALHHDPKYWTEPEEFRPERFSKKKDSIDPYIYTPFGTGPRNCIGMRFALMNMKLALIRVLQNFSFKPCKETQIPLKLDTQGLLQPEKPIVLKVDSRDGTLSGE

Cytochrome P450 2C19, sequence (P33261 whole entry): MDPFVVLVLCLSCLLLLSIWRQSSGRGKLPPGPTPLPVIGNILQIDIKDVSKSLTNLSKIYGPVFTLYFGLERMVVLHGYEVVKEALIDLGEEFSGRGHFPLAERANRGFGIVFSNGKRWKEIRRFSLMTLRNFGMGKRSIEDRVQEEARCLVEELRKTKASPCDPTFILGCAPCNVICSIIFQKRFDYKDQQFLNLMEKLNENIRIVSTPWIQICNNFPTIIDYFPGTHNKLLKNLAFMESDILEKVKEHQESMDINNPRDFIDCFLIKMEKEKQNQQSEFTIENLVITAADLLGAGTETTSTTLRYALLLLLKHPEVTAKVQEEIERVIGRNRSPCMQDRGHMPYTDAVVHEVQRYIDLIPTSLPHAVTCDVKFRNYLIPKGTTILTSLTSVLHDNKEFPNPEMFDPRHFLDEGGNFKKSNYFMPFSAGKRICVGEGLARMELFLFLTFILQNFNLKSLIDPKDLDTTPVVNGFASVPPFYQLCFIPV

As for `Cn1cc(S(=O)(=O)N2CCC3=Cc4c(cnn4-c4ccc(F)cc4)C[C@]3(C(=O)c3cc(C(F)(F)F)ccn3)C2)cn1` [RELACORILANT], the Ki – broadly, the equilibrium dissociation constant of an inhibitor or competing ligand from its target – at Glucocorticoid receptor [1] was determined as 0.0072 µM. Further, the maximum concentration (Cmax) (usually the peak of the concentration-time curve) in data set [2] is 297 ng/mL. Besides, the inhibition (commonly the drop in the measured response relative to a control, in per cent) at 1 µM on androgen receptor is less than 10%. In addition, the Emax (in general, the greatest response seen or fitted, relative to the assay's reference) in data set [3] was 22%. In addition, the EC50 (usually the concentration needed to bring the measured effect to its halfway point) on Glucocorticoid receptor [4] is greater than 10 µM. Besides, the fraction unbound in data set [5] is 0.005. The IC50 (in general, the concentration needed to halve the response being measured) against Cytochrome P450 2C19 came to 8 µM; at Cytochrome P450 3A5, 4.9 µM.

(Values after ChEMBL document CHEMBL4049426, “Identification of the Clinical Candidate (R)-(1-(4-Fluorophenyl)-6-((1-methyl-1H-pyrazol-4-yl)sulfonyl)-4,4a,5,6,7,8-hexahydro-1H-pyrazolo[3,4-g]isoquinolin-4a-yl)(4-(trifluoromethyl)pyridin-2-yl)methanone (CORT125134): A Selective Glucocorticoid Receptor (GR) Antagonist” (J Med Chem, 2017).)
